Tests used:
[1] = Retention time of the compound by HPLC analysis; format: physicochemical
Procedure, shortened: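 Reverse-phase C18 HPLC, isocratic acetonitrile/water 60:40, 1.0 mL/min, UV 254 nm; purity from major-peak area.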

[2] = biological target: T1, ATP-dependent translocase ABCB1 (Homo sapiens, UniProt P08183); test: Stimulation of ATPase activity of ABCB1 (unknown origin) expressed in High Five insect cell membrane assessed as ATP hydrolysis
Procedure, shortened: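 Vanadate-sensitive ATPase of P-gp in crude High Five membranes (10 μg protein/100 μL). Compound 0–10 μM, with and without 0.3 mM sodium orthovanadate, in ATPase assay buffer. […] Three independent experiments in duplicate, mean ± SEM.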

[3] = biological target: T1, ATP-dependent translocase ABCB1; test: Reversal of Pgp-1-mediated multidrug resistance in human SW620/Ad300 cells overexpressing ABCB1 assessed as potentiation of paclitaxel cytotoxicity at 1 uM treated for 2 hrs prior to paclitaxel challenge measured after 72 hrs by MTT assay relative to paclitaxel alone-treated control; format: cell-based; conditions: sw-620, 72 h
Procedure, shortened: (§1)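 MTT reversal assay. Cells seeded 5000–6000/well and attached 24 h; modulator added 2 h before graded paclitaxel; 72 h at 37 °C; MTT 4 h, DMSO solubilisation, A570. Paclitaxel IC50 taken from killing curves. Fold-resistance = paclitaxel IC50 (± modulator) ÷ paclitaxel IC50 in parental SW620 or HEK293. Four independent experiments in triplicate, mean ± SEM. Cells drug-free >2 weeks beforehand.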

[4] = Retardation factor of the compound using EtOAc-n-hexane at ratio of 3:2 by thin layer chromatography; format: physicochemical
[5] = Cytotoxicity against human SW620/Ad300 cells overexpressing ABCB1 assessed as cell survival at 10 uM by MTT assay; format: ADME, cell-based, SW-620; conditions: SW620/Ad300 cells that overexpress ABCB1, read-out: Activity
Procedure, shortened: (§2)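 Cells seeded at 5000–6000 per well in triplicate, attached 24 h at 37 °C, 5% CO2, then exposed to compound for 72 h. MTT (4 mg/mL) added for 4 h, formazan dissolved in DMSO, absorbance read at 570 nm. Four independent experiments. HEK/ABCB1 and HEK293 kept in DMEM with G418 (2 mg/mL). All lines drug-free for over 2 weeks beforehand.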

[6] = biological target: T1, ATP-dependent translocase ABCB1; test: Reversal of Pgp-1-mediated multidrug resistance in human SW620 cells assessed as potentiation of paclitaxel cytotoxicity at 1 uM treated for 2 hrs prior to paclitaxel challenge measured after 72 hrs by MTT assay relative to paclitaxel alone-treated control; format: cell-based; conditions: sw-620, 72 h; procedure, shortened: as §1
[7] = biological target: T1, ATP-dependent translocase ABCB1; test: Displacement of […] from ABCB1 (unknown origin) expressed in High Five insect cell membrane at >5 uM preincubated for 10 mins by autoradiography
Procedure, shortened: (§3)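 Compound 0–20 μM, 10 min at 37 °C. Then [125I]-IAAP (2200 Ci/mmol; 4–6 nM) added for 5 min under minimal light. UV 365 nm for 10 min, labeling read by autoradiography. Two independent experiments; curve fitted by one-phase decay.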

[8] = biological target: T1, ATP-dependent translocase ABCB1; test: Reversal of Pgp-1-mediated multidrug resistance in human SW620 cells assessed as potentiation of paclitaxel cytotoxicity at 10 uM treated for 2 hrs prior to paclitaxel challenge measured after 72 hrs by MTT assay relative to paclitaxel alone-treated control; format: cell-based; conditions: sw-620, 72 h
Procedure, shortened: (§4)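 Cells seeded at 5000–6000/well, attached 24 h at 37 °C, 5% CO2, then preincubated 2 h ± reversal agent before paclitaxel dilutions; after 72 h, MTT (4 mg/mL) 4 h, formazan dissolved in DMSO, absorbance 570 nm. Paclitaxel IC50 from killing curves; fold-resistance = IC50 divided by parental paclitaxel IC50. Four independent experiments in triplicate. HEK lines kept with G418 (2 mg/mL).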

[9] = biological target: T1, ATP-dependent translocase ABCB1; test: Reversal of Pgp-1-mediated multidrug resistance in human HEK293 cells assessed as potentiation of paclitaxel cytotoxicity at 10 uM treated for 2 hrs prior to paclitaxel challenge measured after 72 hrs by MTT assay relative to paclitaxel alone-treated control; format: cell-based; conditions: hek293, 72 h; procedure, shortened: as §4
[10] = Cytotoxicity against human HEK293 cells overexpressing human ABCB1 assessed as cell survival at 10 uM by MTT assay; format: ADME, cell-based; conditions: HEK293 cells that overexpress human ABCB1, read-out: Activity; procedure, shortened: as §2
[11] = biological target: T1, ATP-dependent translocase ABCB1; test: Reversal of Pgp-1-mediated multidrug resistance in human HEK293 cells overexpressing human ABCB1 assessed as potentiation of paclitaxel cytotoxicity at 10 uM treated for 2 hrs prior to paclitaxel challenge measured after 72 hrs by MTT assay relative to paclitaxel alone-treated control; format: cell-based; conditions: hek293, 72 h; procedure, shortened: as §4
[12] = biological target: T1, ATP-dependent translocase ABCB1; test: Reversal of Pgp-1-mediated multidrug resistance in human HEK293 cells assessed as potentiation of paclitaxel cytotoxicity at 1 uM treated for 2 hrs prior to paclitaxel challenge measured after 72 hrs by MTT assay relative to paclitaxel alone-treated control; format: cell-based; conditions: hek293, 72 h; procedure, shortened: as §1
[13] = Cytotoxicity against human SW620 cells assessed as cell survival at 10 uM by MTT assay; format: cell-based, SW-620; conditions: read-out: Activity; procedure, shortened: as §2
[14] = biological target: T1, ATP-dependent translocase ABCB1; test: Reversal of Pgp-1-mediated multidrug resistance in human HEK293 cells overexpressing human ABCB1 assessed as potentiation of paclitaxel cytotoxicity at 3 uM treated for 2 hrs prior to paclitaxel challenge measured after 72 hrs by MTT assay relative to paclitaxel alone-treated control; format: cell-based; conditions: hek293, 72 h; procedure, shortened: as §1
[15] = biological target: T1, ATP-dependent translocase ABCB1; test: Reversal of Pgp-1-mediated multidrug resistance in human SW620/Ad300 cells overexpressing ABCB1 assessed as potentiation of paclitaxel cytotoxicity at 10 uM treated for 2 hrs prior to paclitaxel challenge measured after 72 hrs by MTT assay relative to paclitaxel alone-treated control; format: cell-based; conditions: sw-620, 72 h; procedure, shortened: as §4
[16] = biological target: T1, ATP-dependent translocase ABCB1; test: Stimulation of ATPase activity of ABCB1 (unknown origin) expressed in High Five insect cell membrane assessed as ATP hydrolysis at >2.5 uM relative to control
[17] = biological target: T1, ATP-dependent translocase ABCB1; test: Reversal of Pgp-1-mediated multidrug resistance in human SW620 cells assessed as potentiation of paclitaxel cytotoxicity at 3 uM treated for 2 hrs prior to paclitaxel challenge measured after 72 hrs by MTT assay relative to paclitaxel alone-treated control; format: cell-based; conditions: sw-620, 72 h; procedure, shortened: as §1
[18] = biological target: T1, ATP-dependent translocase ABCB1; test: Displacement of […] from ABCB1 (unknown origin) expressed in High Five insect cell membrane preincubated for 10 mins by autoradiography; procedure, shortened: as §3
[19] = biological target: T1, ATP-dependent translocase ABCB1; test: Reversal of Pgp-1-mediated multidrug resistance in human HEK293 cells overexpressing human ABCB1 assessed as potentiation of paclitaxel cytotoxicity at 1 uM treated for 2 hrs prior to paclitaxel challenge measured after 72 hrs by MTT assay relative to paclitaxel alone-treated control; format: cell-based; conditions: hek293, 72 h; procedure, shortened: as §1
[20] = biological target: T1, ATP-dependent translocase ABCB1; test: Reversal of Pgp-1-mediated multidrug resistance in human HEK293 cells assessed as potentiation of paclitaxel cytotoxicity at 3 uM treated for 2 hrs prior to paclitaxel challenge measured after 72 hrs by MTT assay relative to paclitaxel alone-treated control; format: cell-based; conditions: hek293, 72 h; procedure, shortened: as §1
[21] = biological target: T1, ATP-dependent translocase ABCB1; test: Inhibition of human wild type P-gp expressed in BacMam virus infected human HeLa cells assessed as calcein-AM accumulation after 10 mins by flow cytometry; format: cell-based
Procedure, shortened: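 HeLa cells transduced with BacMam WT-P-gp (10–15 particles/cell); 10 mM butyric acid added after 3–4 h, grown overnight at 37 °C. Trypsinized cells exposed to compound, then 0.5 μM calcein-AM for 10 min at 37 °C in the dark. […] Two independent experiments in triplicate, ± SD.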

[22] = biological target: T1, ATP-dependent translocase ABCB1; test: Reversal of Pgp-1-mediated multidrug resistance in human SW620/Ad300 cells overexpressing ABCB1 assessed as potentiation of paclitaxel cytotoxicity at 3 uM treated for 2 hrs prior to paclitaxel challenge measured after 72 hrs by MTT assay relative to paclitaxel alone-treated control; format: cell-based; conditions: sw-620, 72 h; procedure, shortened: as §1
[23] = biological target: T1, ATP-dependent translocase ABCB1; test: Stimulation of ATPase activity of ABCB1 (unknown origin) expressed in High Five insect cell membrane assessed as ATP hydrolysis at 0.5 to 2.5 uM relative to control
[24] = Cytotoxicity against human HEK293 cells assessed as cell survival at 10 uM by MTT assay; format: cell-based; conditions: read-out: Activity; procedure, shortened: as §2

T1 sequence (P08183 whole entry): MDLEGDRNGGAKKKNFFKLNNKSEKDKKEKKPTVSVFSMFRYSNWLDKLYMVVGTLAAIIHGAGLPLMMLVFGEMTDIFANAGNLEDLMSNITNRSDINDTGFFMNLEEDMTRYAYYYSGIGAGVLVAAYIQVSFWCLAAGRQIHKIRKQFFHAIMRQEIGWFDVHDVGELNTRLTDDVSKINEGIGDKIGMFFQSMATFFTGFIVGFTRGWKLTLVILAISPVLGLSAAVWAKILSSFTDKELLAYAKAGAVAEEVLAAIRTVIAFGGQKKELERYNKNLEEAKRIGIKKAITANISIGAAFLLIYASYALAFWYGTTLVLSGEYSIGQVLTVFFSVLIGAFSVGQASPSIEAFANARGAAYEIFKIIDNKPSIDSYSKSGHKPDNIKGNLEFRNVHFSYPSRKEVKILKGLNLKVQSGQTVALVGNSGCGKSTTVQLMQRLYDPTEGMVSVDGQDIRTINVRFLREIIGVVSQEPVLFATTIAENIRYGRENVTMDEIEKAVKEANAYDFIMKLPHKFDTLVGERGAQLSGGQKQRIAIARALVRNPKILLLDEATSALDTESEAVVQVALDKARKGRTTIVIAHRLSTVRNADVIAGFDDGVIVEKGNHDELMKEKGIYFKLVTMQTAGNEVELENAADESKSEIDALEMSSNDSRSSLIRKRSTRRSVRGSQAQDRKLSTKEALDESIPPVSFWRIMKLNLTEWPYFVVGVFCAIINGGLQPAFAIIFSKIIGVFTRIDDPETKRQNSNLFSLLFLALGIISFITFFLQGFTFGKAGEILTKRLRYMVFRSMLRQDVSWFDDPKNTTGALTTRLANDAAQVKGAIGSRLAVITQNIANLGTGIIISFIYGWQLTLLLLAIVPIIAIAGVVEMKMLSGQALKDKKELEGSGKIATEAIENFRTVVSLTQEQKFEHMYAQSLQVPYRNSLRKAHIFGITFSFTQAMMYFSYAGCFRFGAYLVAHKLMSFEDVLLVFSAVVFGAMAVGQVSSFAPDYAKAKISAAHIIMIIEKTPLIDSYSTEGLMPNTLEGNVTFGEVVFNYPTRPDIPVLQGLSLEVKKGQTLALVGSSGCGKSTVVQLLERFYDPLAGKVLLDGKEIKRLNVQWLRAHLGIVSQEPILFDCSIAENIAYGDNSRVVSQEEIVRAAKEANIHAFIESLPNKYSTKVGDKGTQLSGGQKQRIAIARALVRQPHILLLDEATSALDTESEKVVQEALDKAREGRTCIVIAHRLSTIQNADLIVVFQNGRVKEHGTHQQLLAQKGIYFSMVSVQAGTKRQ

SMILES: COc1cc(C(=O)N[C@H](c2nc(C(=O)Nc3ccccc3C(=O)c3ccccc3)cs2)C(C)C)cc(OC)c1OC
- Retention_time [1]: 9.4 min
- EC50 [2]: 27 nM
- Activity ([2]; human): Dose-dependent effect
- Ratio [3]: 31
- Rf [4]: 0.45
- viability at 10 µM [5]: > 85%
- Ratio [6]: 1.2
- IC50 [7]: 720 nM
- inhibition (INH) ([7]; human): 90%
- Ratio [8]: 1
- Ratio [9]: 1
- viability at 10 µM [10]: > 85%
- Ratio [11]: 2
- Ratio [12]: 1
- viability at 10 µM [13]: > 85%
- Ratio [14]: 3.1
- Ratio [15]: 1.8
- Ratio [16]: 1.8
- Ratio [17]: 1
- inhibition (INH) [18]: Dose-dependent effect
- Ratio [19]: 12.9
- Ratio [20]: 1
- IC50 [21]: 1000 nM
- inhibition (INH) ([21]; human, hela, 10 min): Dose-dependent effect
- Ratio [22]: 8.5
- Ratio [23]: 2
- viability at 10 µM [24]: > 85%
